Test results: PubChem BioAssay AID463111 (Johns Hopkins Ion Channel Center, 2010)
In all, about 310,000 compounds went through this assay and about 2,800 (0.9%) were called active.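 How the source made its calls: active means B-score of the integrated calcium signal more than 4 SD below the library mean, with starting fluorescence not abnormally high; inactive means the rest.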 What follows is part of a selection rich in actives, with near analogues and random picks from the rest.

Assay: enhancers of RGS4 function in calcium signaling – cell-based, HEK293 M3R inducible RGS4, calcium flux, primary screen (AID 463111);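 on B-score: negative B-score means reduced calcium response which marks RGS4 activation or potentiation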
Settings: HEK293 M3R/inducible RGS4, carbachol calcium flux Fluo4, at 10 µM; hits give low values
Outline: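 System – HEK293 FlpIn-TREx cells, stable M3R, doxycycline-inducible RGS4 · Reagent – ECmax carbachol challenge · Times – compound preincubation 20 min at room temperature before agonist · Technique – Fluo4 fluorescence kinetic imaging of calcium · Measure – B score of integrated Fluo4 ratio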

Compound	B-score
CN1CCN(/N=C/c2c[nH]c3ccccc23)CC1	inactive
CCCCCn1c(=O)c(C(=O)NCc2ccccc2)c(O)c2ccccc21	inactive
Cc1cccc(-n2c(O)c(/C=N/N3CCOCC3)c(=O)[nH]c2=S)c1	inactive
O=C(Nc1cccc(OC(=O)N2CCCCC2)c1)N1CCOCC1	inactive
CCOc1ccc(C2SCC(=O)Nc3c2c(C)nn3C2CCOC(C)(C)C2)cc1 (stereo not given)	inactive
O=C1CC(=O)N(Cc2ccccc2)C(=O)N1CCCCCCN1C(=O)CC(=O)N(Cc2ccccc2)C1=O	inactive
CCC(C)n1c(O)c(/C=N/Nc2nc3c(c(=O)n(C)c(=O)n3C)n2C)c(=O)[nH]c1=S (stereo not given)	inactive
CC(c1ccccc1)(c1ccccc1)c1ccncc1	inactive
CCCCCn1c(=O)c(C(=O)Nc2c(C)n(C)n(-c3ccccc3)c2=O)c(O)c2ccccc21	-7.47 (active)
O=C(O)CCn1cc(C=C2C(=O)NC(=S)NC2=O)c(-c2cccc(Br)c2)n1	inactive
Cc1cccc(OP(=O)(Oc2cccc(C)c2)OC(c2ccccc2)C(F)(F)F)c1 (stereo not given)	-7.67 (active)
CCOC(=O)C1(Cc2ccc(Cl)cc2)CCN(C(C)CCn2cccn2)CC1 (stereo not given)	inactive
COc1ccc(-c2nn(CCC#N)cc2C(=O)O)cc1	inactive
Cc1ccc(CN2CCCC(C(=O)c3ccc4c(c3)OCO4)C2)cc1C (stereo not given)	-7.27 (active)
CC(C)Oc1cccc(C(=O)C2CCCN(C3CCOCC3)C2)c1 (stereo not given)	-7.9 (active)
COc1cccc(CN2CCCC(C(=O)c3ccccc3SC)C2)c1O (stereo not given)	inactive
COc1cc(-n2c(=S)[nH]c3ccc(C)cc3c2=O)c(Cl)cc1Cl	inactive
O=C(Cc1ccc(Cl)cc1)NCCN1CCN(C(=O)Cc2ccc(Cl)cc2)CC1	inactive
COc1ccc(C(=O)C2CCCN(Cc3ccc(C)s3)C2)cc1OC (stereo not given)	inactive
CCCCn1c(=O)c(C(=O)Nc2ccccc2Cl)c(O)c2ccccc21	inactive
C=CC12CN(C)[C@@H]3C4CO[C@H](C[C@H]41)[C@]1(C(=O)Nc4ccccc41)[C@@H]32 (stereo not given in full)	-8.82 (active)
Cc1ccsc1C(=O)C1CCCN(Cc2ccc(O)cc2)C1 (stereo not given)	inactive
CCN(CC)P(=O)(Oc1cccc(C)c1)N(CC)CC	inactive
OC(Cn1c2ccccc2c2ccccc21)C[n+]1ccccc1 (stereo not given)	inactive
CCNc1nc2[nH]c(=O)c3c(c2s1)OC(N)=C(C#N)C3c1cccs1 (stereo not given)	inactive
